Data from ChEMBL document CHEMBL1124013, “Anticonvulsant activities of phenyl-substituted bicyclic 2,4-oxazolidinediones and monocyclic models. Comparison with binding to the neuronal voltage-dependent sodium channel” (J Med Chem, 1988).
The source made the active and inactive calls. The calls are words filed in the database; no cut-off is given here.

Assays:
[1] = test system: Mus musculus; experiment: Anticonvulsant activity in mice, (induced by subcutaneous administration of Metrazol.) after 0.5 hr of administration, for Phase-II screening; format: functional; conditions: sc
Outline: (§1)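 Phase II quantitative evaluation in mice by the NINCDS program. Dosing was ip as suspensions in 0.5% methylcellulose or 30% polyethylene glycol 400. ED50 (MES or subcutaneous Metrazol) or TD50 (rotorod) in mg/kg was derived with 95% confidence intervals, measured at the stated time after administration.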

[2] = test system: Mus musculus; experiment: Anticonvulsant activity in mice (induced by maximal electroshock )after 0.5 hr of administration, for Phase-II screening; format: functional; outline: as §1
[3] = test system: Mus musculus; experiment: Anticonvulsant activity in mice, induced by maximal electroshock for Phase-I screening; Active at 300 mg/kg; format: functional, organism-based; parameters: dose 300 mg/kg
Outline: (§2)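 Phase I qualitative screen run by the NINCDS Anticonvulsant Drug Development Program. Mice (1-4 per group) received 30, 100 or 300 mg/kg ip as suspensions in 30% polyethylene glycol 400 unless otherwise noted. Testing was 30 min after dosing in the MES, subcutaneous Metrazol or rotorod toxicity model.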

[4] = test system: Mus musculus; experiment: Rotarod toxicity test in Phase-I screening was determined; Active at 30 mg/kg; format: organism-based; parameters: dose 30 mg/kg; conditions: in vivo; outline: as §2
[5] = Rotarod toxicity test for the compound in Phase-II screening was determined; format: organism-based; conditions: mouse, in vivo
[6] = test system: Mus musculus; experiment: Anticonvulsant activity in mice, induced by subcutaneous administration of Metrazol for Phase-I screening; Active at 30 mg/kg; format: functional, organism-based; parameters: dose 30 mg/kg; outline: as §2
[7] = biological target: Sodium channel alpha subunits; brain (Types I, II, III) (Rattus norvegicus, UniProt P04775+P04774+P08104); experiment: In vitro inhibition of [3H]-BTX-B binding to sodium channels in rat brain synapto-neurosomes; format: tissue-based
Outline: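 Rat cerebral cortex synaptoneurosomes were prepared by glass-glass homogenization in choline chloride/HEPES/glucose/MgSO4/KCl buffer, then spun at 1000g for 15 min at 4 °C. Incubation was 40 min at 25 °C with 10 nM [3H]BTX-B, 50 µg/mL scorpion venom, about 980 µg protein and varying compound concentrations (final MeOH <1%). Bound label was collected by filtration and scintillation counting. Nonspecific binding was taken with 250 µM veratridine. IC50 is the concentration giving 50% inhibition of specific binding.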

[8] = test system: Mus musculus; experiment: Anticonvulsant activity in mice, (induced by subcutaneous administration of Metrazol.) after 0.25 hr of administration, for Phase-II screening; format: functional; conditions: sc; outline: as §1
[9] = test system: Mus musculus; experiment: Anticonvulsant activity in mice(induced by maximal electroshock )after 0.25 hr of administration, for Phase-II screening; format: functional; outline: as §1
[10] = test system: Mus musculus; experiment: Anticonvulsant activity in mice, induced by maximal electroshock for Phase-I screening; Active at 100 mg/kg; format: functional, organism-based; parameters: dose 100 mg/kg; outline: as §2
[11] = test system: Mus musculus; experiment: Rotarod toxicity test in Phase-I screening was determined; Active at 300 mg/kg; format: organism-based; parameters: dose 300 mg/kg; conditions: in vivo; outline: as §2
[12] = test system: Mus musculus; experiment: Anticonvulsant activity in mice, induced by subcutaneous administration of Metrazol for Phase-I screening; Active at 300 mg/kg; format: functional, organism-based; parameters: dose 300 mg/kg; outline: as §2
[13] = test system: Mus musculus; experiment: Anticonvulsant activity in mice(induced by maximal electroshock )after 0.5 hr of administration, for Phase-II screening; format: functional; outline: as §1
[14] = test system: Mus musculus; experiment: Anticonvulsant activity in mice, (induced by subcutaneous administration of Metrazol.) after 1 hr (tested for rotarod test only) of administration, for Phase-II screening; format: functional; conditions: sc
[15] = test system: Mus musculus; experiment: Anticonvulsant activity in mice(induced by maximal electroshock )after 1 hr (tested for rotarod test only) of administration, for Phase-II screening; format: functional
[16] = test system: Mus musculus; experiment: Anticonvulsant activity in mice, (induced by subcutaneous administration of Metrazol.) after 0.25 hr of administration, for Phase-II screening; Inactive; format: functional, organism-based; outline: as §1
[17] = test system: Mus musculus; experiment: Anticonvulsant activity in mice, induced by maximal electroshock for Phase-I screening; Inactive up to 300 mg/kg; format: functional, organism-based; parameters: dose 300 mg/kg
Outline: (§3)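 NINCDS Anticonvulsant Drug Development Program qualitative phase I screen in mice (1-4 per dose) at 30, 100 and 300 mg/kg, given ip as suspensions in 30% PEG 400 (some in 0.5% methylcellulose). Challenge 30 min post-dose with maximal electroshock or subcutaneous Metrazol.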

[18] = test system: Mus musculus; experiment: Rotarod toxicity test in Phase-I screening was determined; Inactive up to 300 mg/kg; format: organism-based; parameters: dose 300 mg/kg; conditions: in vivo; outline: as §2
[19] = test system: Mus musculus; experiment: Anticonvulsant activity in mice, (induced by subcutaneous administration of Metrazol.) after 2 hr of administration, for Phase-II screening; Inactive; format: functional, organism-based; outline: as §1
[20] = test system: Mus musculus; experiment: Anticonvulsant activity in mice(induced by maximal electroshock )after 2 hr of administration, for Phase-II screening; format: functional; outline: as §1
[21] = test system: Mus musculus; experiment: Anticonvulsant activity in mice, (induced by subcutaneous administration of Metrazol) after 0.25 hr of administration, for Phase-II screening; format: functional; conditions: sc; outline: as §1
[22] = test system: Mus musculus; experiment: Anticonvulsant activity in mice, induced by maximal electroshock for Phase-I screening; active at 100 mg/kg; format: functional, organism-based; parameters: dose 100 mg/kg; outline: as §2
[23] = test system: Mus musculus; experiment: Rotarod toxicity test in Phase-I screening was determined; active at 100 mg/kg; format: organism-based; parameters: dose 100 mg/kg; conditions: in vivo; outline: as §2
[24] = test system: Mus musculus; experiment: Anticonvulsant activity in mice, induced by subcutaneous administration of Metrazol for Phase-I screening; active at 100 mg/kg; format: functional, organism-based; parameters: dose 100 mg/kg; outline: as §2
[25] = test system: Mus musculus; experiment: Anticonvulsant activity in mice(induced by maximal electroshock) after 0.25 hr of administration, for Phase-II screening; format: functional; outline: as §1
[26] = test system: Mus musculus; experiment: Anticonvulsant activity in mice, induced by subcutaneous administration of Metrazol for Phase-I screening; Inactive up to 300 mg/kg; format: functional, organism-based; parameters: dose 300 mg/kg; outline: as §3
[27] = test system: Mus musculus; experiment: Anticonvulsant activity in mice, induced by subcutaneous administration of Metrazol for Phase-I screening; Active at 100 mg/kg; format: functional, organism-based; parameters: dose 100 mg/kg; outline: as §2

| IC50 [7] | Compound | ED50 [1] | TD50 [5] | MES [10] | scMet [12] | other results |
| --- | --- | --- | --- | --- | --- | --- |
| > 800 µM | CCC1(c2ccccc2)OC(=O)NC1=O (stereo not given) | 39 mg/kg | 164 mg/kg | – | – | ED50 [2]: 86 mg/kg; MES [3]: Active; Rotorod [4]: Active; scMet [6]: Active |
| > 800 µM | O=C1NCCCCCC1(O)c1ccccc1 (stereo not given) | – | 199 mg/kg | Active | Active | ED50 [8]: 108 mg/kg; ED50 [9]: 80 mg/kg; Rotorod [11]: Active |
| > 800 µM | COC1(c2ccccc2)CCCNC1=O (stereo not given) | 50 mg/kg | 239 mg/kg | Active | Active | ED50 [13]: 120 mg/kg; Rotorod [11]: Active |
| > 800 µM | O=C1NCCCCC1(O)c1ccccc1 (stereo not given) | – | 210 mg/kg | Active | Active | ED50 [8]: 74 mg/kg; ED50 [9]: 63 mg/kg; Rotorod [11]: Active |
| 500 µM | CCC1(c2ccccc2)OC(=O)N(C)C1=O (stereo not given) | 45 mg/kg | 504 mg/kg | – | – | ED50 [13]: 124 mg/kg; MES [3]: Active; Rotorod [4]: Active; scMet [6]: Active |
| 380 µM | O=C1O[C@@]2(c3ccccc3)CCCCN1C2=O | – | – | – | Active | MES [17]: inactive; Rotorod [18]: Not Active |
| > 800 µM | CN1CCCC(O)(c2ccccc2)C1=O (stereo not given) | 128 mg/kg | ~350 mg/kg | Active | Active | ED50 [13]: 84 mg/kg; Rotorod [18]: Not Active |

The next lines start with the compound.

| Compound | IC50 [7] | ED50 [1] | TD50 [5] | MES [10] | scMet [12] | other results |
| --- | --- | --- | --- | --- | --- | --- |
| CN1C(=O)OC(C)(C)C1=O [TRIMETHADIONE] | > 1000 µM | – | 819 mg/kg | – | – | ED50 [14]: 300 mg/kg; ED50 [15]: 627 mg/kg |
| NC(=O)N1c2ccccc2C=Cc2ccccc21 [CARBAMAZEPINE] | 131 µM | – | – | – | – | ED50 [16]: inactive; ED50 [9]: 9 mg/kg |
| O=C1NC(=O)C(c2ccccc2)(c2ccccc2)N1 [PHENYTOIN] | 40 µM | – | – | – | – | ED50 [19]: inactive; ED50 [20]: 10 mg/kg |
| O=C1O[C@]2(c3ccccc3)CCCCCN1C2=O | 160 µM | – | 147 mg/kg | – | – | ED50 [21]: 45 mg/kg; MES [22]: Active; Rotorod [23]: Active; scMet [24]: Active; ED50 [25]: 66 mg/kg |
| O=C1NCCCC1(O)c1ccccc1 (stereo not given) | > 800 µM | – | – | – | – | MES [17]: inactive; Rotorod [18]: Not Active; scMet [26]: inactive |
| CCOC(=O)N1CCCCC(O)(c2ccccc2)C1=O (stereo not given) | 640 µM | – | 216 mg/kg | Active | – | ED50 [9]: 84 mg/kg; Rotorod [11]: Active; scMet [27]: Active |
| CCOC(=O)N1CCCC(OC)(c2ccccc2)C1=O (stereo not given) | 590 µM | 124 mg/kg | > 300 mg/kg | – | Active | ED50 [13]: 225 mg/kg; MES [3]: Active; Rotorod [18]: Not Active |
